Measurements taken from ChEMBL document CHEMBL4152247, “Discovery of novel 2,4-diarylaminopyrimidine derivatives as potent and selective epidermal growth factor receptor (EGFR) inhibitors against L858R/T790M resistance mutation” (Eur J Med Chem, 2018).
Active and inactive are the calls of the source. The rule behind the calls is not given here.

What was measured:
[1] = biological target: Epidermal growth factor receptor (Homo sapiens, UniProt P00533, L858R/T790M); experiment: Inhibition of recombinant human GST-tagged EGFR T790M/L858R double mutant expressed in baculovirus expression system using poly (Glu, Tyr) 4:1 as substrate after 1 hr by ELISA
[2] = biological target: T1, Epidermal growth factor receptor (Homo sapiens, UniProt P00533); experiment: Inhibition of recombinant human GST-tagged wild type EGFR expressed in baculovirus expression system using poly (Glu, Tyr) 4:1 as substrate after 1 hr by ELISA
A-431 = experiment: Antiproliferative activity against wild type EGFR expressing human A431 cells after 72 hrs by SRB assay; assay type: cell-based; settings: A-431, 72 h
In short: (§1)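 SRB assay: cells seeded at 5×10^3 per well for 24 h, then exposed to serial dilutions for 72 h. DMSO stocks were 10.0 mg/ml. Cells were fixed with 10% TCA at 4 °C for 1 h and stained 15 min with 4 mg/mL SRB in 1% acetic acid. Absorbance was read at 515 nm. Inhibition was taken as [1-(A515 treated/A515 control)]×100%. IC50 was obtained by the logit method, averaging at least three independent experiments.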

Homo sapiens [3] = organism: Homo sapiens; experiment: Selectivity ratio of IC50 for recombinant human GST-tagged wild type EGFR to IC50 for recombinant human GST-tagged EGFR T790M/L858R double mutant
NCI-H1975 [4] = experiment: Antiproliferative activity against EGFR T790M/L858R double mutant expressing human NCI-H1975 cells after 72 hrs by SRB assay; assay type: functional, cell-based; settings: NCI-H1975, 72 h; in short: as §1
Homo sapiens [5] = organism: Homo sapiens; experiment: Selectivity index, ratio of IC50 for wild type EGFR expressing human A431 cells to IC50 for EGFR T790M/L858R double mutant expressing human NCI-H1975 cells
Mus musculus [6] = experiment: In vivo inhibition of wild type EGFR phosphorylation in tumor of BALB/c athymic nude mouse xenografted with human A431 cells at 10 mg/kg, po bid for 21 days; settings: 504 h
[7] = biological target: T1, Epidermal growth factor receptor; experiment: Inhibition of EGF-induced wild type EGFR phosphorylation in human A431 cells at 0.1 to 1000 nM preincubated for 2 hrs followed by EGF induction and measured after 10 mins by Western blot analysis; assay type: cell-based; settings: 1 µM
In short: (§2)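 Cells were treated with or without compound for 2 h, then stimulated with 50 ng/ml EGF for 10 min. They were lysed in SDS lysis buffer for Western blot. Blots were probed for p-EGFR, EGFR, p-ERK, ERK, p-AKT and AKT, with tubulin as reference.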

Mus musculus [8] = experiment: In vivo inhibition of EGFR T790M/L858R double mutant phosphorylation in tumor of BALB/c athymic nude mouse xenografted with human NCI-H1975 cells at 10 mg/kg, po bid for 21 days; assay type: functional, organism-based
In short: (§3)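 Western blot of NCI-H1975 xenograft tumors from mice given 10 mg/kg orally twice daily. Phospho-EGFR and phospho-Akt were quantified against the vehicle control group. Significance was set at p < 0.05.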

NCI-H1975 [9] = experiment: Antitumor activity against EGFR T790M/L858R double mutant expressing human NCI-H1975 cells xenografted in po dosed BALB/c athymic nude mouse assessed as tumor growth inhibition administered as bid for 21 days; assay type: functional, organism-based
Mus musculus [10] = experiment: In vivo inhibition of wild type EGFR phosphorylation in tumor of BALB/c athymic nude mouse xenografted with human A431 cells assessed as decrease in Akt phosphorylation at 10 mg/kg, po bid for 21 days; settings: 504 h
[11] = system: Epidermal growth factor receptor (Homo sapiens), P00533 [L858R,T790M]; experiment: Inhibition of EGF-induced EGFR T790M/L858R double mutant in human NCI-H1975 cells assessed as decrease in AKT phosphorylation preincubated for 2 hrs followed by EGF induction and measured after 10 mins by Western blot analysis; assay type: cell-based; in short: as §2
A431 (Homo sapiens) = experiment: Antitumor activity against wild type EGFR expressing human A431 cells xenografted in BALB/c athymic nude mouse assessed as tumor growth inhibition at 20 mg/kg, po bid for 21 days relative to vehicle-treated control; settings: in vivo, 504 h
Mus musculus [12] = experiment: Toxicity in BALB/c athymic nude mouse xenografted with EGFR T790M/L858R double mutant expressing human NCI-H1975 cells assessed as body weight loss at 10 to 20 mg/kg, po bid for 21 days; assay type: organism-based; settings: in vivo, 504 h
Mus musculus [13] = experiment: In vivo inhibition of EGFR T790M/L858R double mutant phosphorylation in tumor of BALB/c athymic nude mouse xenografted with human NCI-H1975 cells assessed as decrease in Akt phosphorylation at 10 mg/kg, po bid for 21 days; assay type: functional, organism-based; in short: as §3
Mus musculus [14] = experiment: Toxicity in BALB/c athymic nude mouse xenografted with wild type EGFR expressing human A431 cells assessed as body weight loss at 10 to 20 mg/kg, po bid for 21 days; settings: in vivo, 504 h
[15] = system: Epidermal growth factor receptor (Homo sapiens), P00533 [L858R,T790M]; experiment: Inhibition of EGF-induced EGFR T790M/L858R double mutant phosphorylation in human NCI-H1975 cells preincubated for 2 hrs followed by EGF induction and measured after 10 mins by Western blot analysis; assay type: cell-based; in short: as §2
[16] = system: Epidermal growth factor receptor (Homo sapiens), P00533 [L858R,T790M]; experiment: Inhibition of EGF-induced EGFR T790M/L858R double mutant in human NCI-H1975 cells assessed as decrease in ERK phosphorylation preincubated for 2 hrs followed by EGF induction and measured after 10 mins by Western blot analysis; assay type: cell-based; in short: as §2
NCI-H1975 [17] = experiment: Antitumor activity against EGFR T790M/L858R double mutant expressing human NCI-H1975 cells xenografted in BALB/c athymic nude mouse assessed as tumor growth inhibition at 10 mg/kg, po bid for 21 days; assay type: functional, organism-based
In short: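 5×10^6 NCI-H1975 cells injected subcutaneously into the right flank of athymic mice. At tumour volume 100-300 mm³, mice were randomised (n = 6 per group) to vehicle or drug. Drug given orally twice daily. Tumour size and body weight were measured on set days, with volume = length×width²/2. Results are group means with SEM.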

Epidermal growth factor receptor (Homo sapiens), P00533 [L858R,T790M], sequence (P00533 whole entry T790M/L858R, looked up): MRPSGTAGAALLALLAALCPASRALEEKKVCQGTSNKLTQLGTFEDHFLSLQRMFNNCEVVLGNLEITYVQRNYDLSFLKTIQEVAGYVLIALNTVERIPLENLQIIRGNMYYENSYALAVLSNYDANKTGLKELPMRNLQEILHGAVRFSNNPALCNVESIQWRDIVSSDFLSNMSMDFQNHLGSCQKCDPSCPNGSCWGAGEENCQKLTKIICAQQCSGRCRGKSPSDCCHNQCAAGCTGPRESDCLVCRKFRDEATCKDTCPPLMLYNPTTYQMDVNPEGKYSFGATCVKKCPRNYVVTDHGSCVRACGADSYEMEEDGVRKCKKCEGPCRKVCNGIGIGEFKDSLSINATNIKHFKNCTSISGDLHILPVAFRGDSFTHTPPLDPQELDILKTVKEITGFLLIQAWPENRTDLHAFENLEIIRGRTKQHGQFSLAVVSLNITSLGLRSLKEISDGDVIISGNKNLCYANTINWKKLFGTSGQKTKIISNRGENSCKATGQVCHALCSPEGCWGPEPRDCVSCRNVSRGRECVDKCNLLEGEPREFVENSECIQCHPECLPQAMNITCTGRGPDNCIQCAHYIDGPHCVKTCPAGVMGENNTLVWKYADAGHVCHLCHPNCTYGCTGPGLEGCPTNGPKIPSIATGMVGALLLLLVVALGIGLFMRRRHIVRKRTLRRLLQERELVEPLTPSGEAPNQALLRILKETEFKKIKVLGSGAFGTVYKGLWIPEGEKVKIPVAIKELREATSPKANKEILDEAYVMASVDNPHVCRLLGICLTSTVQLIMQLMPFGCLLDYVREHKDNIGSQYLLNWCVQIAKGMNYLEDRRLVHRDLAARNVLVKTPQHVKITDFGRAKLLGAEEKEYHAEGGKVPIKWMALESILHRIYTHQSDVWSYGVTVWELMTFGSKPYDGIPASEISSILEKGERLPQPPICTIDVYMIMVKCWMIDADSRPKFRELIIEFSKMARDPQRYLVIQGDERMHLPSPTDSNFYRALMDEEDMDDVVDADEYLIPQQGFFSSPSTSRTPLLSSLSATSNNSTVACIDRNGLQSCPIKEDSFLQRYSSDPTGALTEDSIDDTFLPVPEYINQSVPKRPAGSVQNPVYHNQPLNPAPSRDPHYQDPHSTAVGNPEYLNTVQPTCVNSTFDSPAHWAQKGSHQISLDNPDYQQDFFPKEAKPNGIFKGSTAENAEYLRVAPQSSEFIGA
Epidermal growth factor receptor (Homo sapiens, UniProt P00533, L858R/T790M), sequence (P00533 25-1210 T790M/L858R limits assumed): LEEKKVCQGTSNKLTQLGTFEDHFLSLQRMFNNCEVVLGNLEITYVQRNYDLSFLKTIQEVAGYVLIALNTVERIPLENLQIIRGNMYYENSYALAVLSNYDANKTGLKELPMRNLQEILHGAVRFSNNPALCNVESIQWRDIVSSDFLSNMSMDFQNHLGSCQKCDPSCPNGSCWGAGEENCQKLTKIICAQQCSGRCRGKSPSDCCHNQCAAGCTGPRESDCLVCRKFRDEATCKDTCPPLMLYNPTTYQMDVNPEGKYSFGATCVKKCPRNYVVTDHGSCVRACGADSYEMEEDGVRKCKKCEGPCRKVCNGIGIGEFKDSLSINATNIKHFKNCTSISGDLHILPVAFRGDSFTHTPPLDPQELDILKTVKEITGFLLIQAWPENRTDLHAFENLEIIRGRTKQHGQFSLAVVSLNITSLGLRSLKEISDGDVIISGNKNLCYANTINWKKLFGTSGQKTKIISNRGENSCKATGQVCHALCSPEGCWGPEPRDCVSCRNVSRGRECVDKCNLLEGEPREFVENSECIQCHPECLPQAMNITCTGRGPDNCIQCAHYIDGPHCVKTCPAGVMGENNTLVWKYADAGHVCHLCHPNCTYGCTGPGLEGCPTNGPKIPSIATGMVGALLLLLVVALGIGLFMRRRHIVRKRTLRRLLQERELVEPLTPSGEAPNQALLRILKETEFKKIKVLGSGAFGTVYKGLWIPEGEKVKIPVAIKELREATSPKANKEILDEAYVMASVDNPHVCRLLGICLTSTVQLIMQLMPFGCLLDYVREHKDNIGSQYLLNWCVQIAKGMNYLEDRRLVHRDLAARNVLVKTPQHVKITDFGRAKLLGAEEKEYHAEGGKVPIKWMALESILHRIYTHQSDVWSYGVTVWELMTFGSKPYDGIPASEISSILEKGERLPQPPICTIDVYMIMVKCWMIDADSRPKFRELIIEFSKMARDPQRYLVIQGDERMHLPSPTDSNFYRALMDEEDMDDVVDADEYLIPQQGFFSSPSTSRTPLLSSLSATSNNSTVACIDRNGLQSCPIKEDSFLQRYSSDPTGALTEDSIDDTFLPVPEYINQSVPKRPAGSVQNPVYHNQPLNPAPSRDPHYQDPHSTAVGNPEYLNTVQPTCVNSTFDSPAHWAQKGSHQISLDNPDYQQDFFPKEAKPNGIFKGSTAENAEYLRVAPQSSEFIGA
T1 sequence (P00533 whole entry): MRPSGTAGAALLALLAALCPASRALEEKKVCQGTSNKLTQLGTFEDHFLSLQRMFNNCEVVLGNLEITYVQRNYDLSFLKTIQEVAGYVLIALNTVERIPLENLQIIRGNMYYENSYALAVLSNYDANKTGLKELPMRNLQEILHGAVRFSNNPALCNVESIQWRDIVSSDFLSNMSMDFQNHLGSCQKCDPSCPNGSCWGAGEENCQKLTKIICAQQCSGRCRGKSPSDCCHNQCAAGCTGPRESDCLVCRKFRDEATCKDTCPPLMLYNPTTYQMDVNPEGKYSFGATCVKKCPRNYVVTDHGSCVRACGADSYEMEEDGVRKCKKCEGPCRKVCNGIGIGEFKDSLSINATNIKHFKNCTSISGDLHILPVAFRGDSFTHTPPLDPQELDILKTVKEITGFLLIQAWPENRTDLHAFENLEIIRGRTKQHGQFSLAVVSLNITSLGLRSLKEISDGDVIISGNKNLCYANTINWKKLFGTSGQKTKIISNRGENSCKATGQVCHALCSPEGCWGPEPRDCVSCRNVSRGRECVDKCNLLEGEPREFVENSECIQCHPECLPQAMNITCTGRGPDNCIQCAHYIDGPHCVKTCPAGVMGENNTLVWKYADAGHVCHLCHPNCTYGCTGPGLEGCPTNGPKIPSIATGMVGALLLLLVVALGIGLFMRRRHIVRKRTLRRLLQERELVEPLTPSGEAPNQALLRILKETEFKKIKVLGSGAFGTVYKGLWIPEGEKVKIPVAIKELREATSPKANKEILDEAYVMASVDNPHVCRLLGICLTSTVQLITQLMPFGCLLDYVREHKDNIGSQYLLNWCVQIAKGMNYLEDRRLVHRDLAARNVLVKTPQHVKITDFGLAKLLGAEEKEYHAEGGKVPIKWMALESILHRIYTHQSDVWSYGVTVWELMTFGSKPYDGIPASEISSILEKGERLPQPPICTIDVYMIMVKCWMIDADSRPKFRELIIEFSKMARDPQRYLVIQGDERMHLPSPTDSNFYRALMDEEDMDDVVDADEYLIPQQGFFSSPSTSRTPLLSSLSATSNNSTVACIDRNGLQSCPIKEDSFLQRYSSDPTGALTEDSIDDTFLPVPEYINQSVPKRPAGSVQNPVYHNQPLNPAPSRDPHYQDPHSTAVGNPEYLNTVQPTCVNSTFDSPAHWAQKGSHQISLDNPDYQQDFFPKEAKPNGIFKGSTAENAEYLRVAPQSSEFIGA

Row | SMILES | IC50 [1] | IC50 [2] | IC50 (A-431) | Ratio IC50 (Homo sapiens [3]) | IC50 (NCI-H1975 [4]) | Ratio IC50 (Homo sapiens [5]) | other results
1 | C=CC(=O)Nc1cc(Nc2nccc(Nc3ccccc3-n3cccn3)n2)c(OC)cc1N1CCOCC1 | > 1 µM | > 1 µM | – | – | – | – | –
2 | C=CC(=O)Nc1cc(Nc2nccc(Nc3ccccc3-c3ncn(C)n3)n2)c(OC)cc1N(C)CCN(C)C | 0.0077 µM | 0.66 µM | 1.5 µM | 86 | 0.074 µM | 20 | –
3 | C=CC(=O)Nc1cc(Nc2nccc(Nc3ccccc3-c3ccn(C)n3)n2)c(OC)cc1N1CCOCC1 | > 1 µM | > 1 µM | – | – | – | – | –
4 | C=CC(=O)Nc1cc(Nc2nccc(Nc3ccccc3-c3ccn(C)n3)n2)c(OC)cc1N(C)CCN(C)C | 0.0041 µM | 0.35 µM | 7.37 µM | 85 | 0.059 µM | 124 | inhibition (INH) (Mus musculus [6]): Not Active; inhibition (INH) [7]: Not Active; inhibition (Mus musculus [8]): Active; TGI (NCI-H1975 [9]): Dose-dependent effect; inhibition (INH) (Mus musculus [10]): Not Active; inhibition [11]: Dose-dependent effect; TGI (A431 (Homo sapiens)): < 20%; Activity (Mus musculus [12]): Non-Toxic; inhibition (Mus musculus [13]): Active; Activity (Mus musculus [14]): Non-Toxic; inhibition [15]: Dose-dependent effect; inhibition [16]: Dose-dependent effect
5 | C=CC(=O)Nc1cc(Nc2nccc(Nc3ccccc3-n3nccn3)n2)c(OC)cc1N1CCOCC1 | 0.838 µM | > 1 µM | – | – | – | – | –
6 | C=CC(=O)Nc1cc(Nc2nccc(Nc3ccccc3-n3cccn3)n2)c(OC)cc1N(C)CCN(C)C | 0.0041 µM | 0.648 µM | 10.1 µM | 158 | 0.068 µM | 148 | –
7 | C=CC(=O)Nc1cc(Nc2nccc(Nc3ccccc3-c3ccn(C)n3)n2)c(OC)cc1OCCN(C)C | 0.0164 µM | 0.317 µM | 1.58 µM | 19 | 0.085 µM | 18 | –
8 | C=CC(=O)Nc1cc(Nc2nccc(-c3cn(C)c4ccccc34)n2)c(OC)cc1N(C)CCN(C)C [OSIMERTINIB] | – | – | […] | – | […] | – | TGI (NCI-H1975 [17]): Active
9 | C=CC(=O)Nc1cc(Nc2nccc(Nc3ccccc3-n3nccn3)n2)c(OC)cc1N1CCN(C)CC1 | 0.175 µM | > 1 µM | – | – | – | – | –
10 | C=CC(=O)Nc1cc(Nc2nccc(Nc3ccccc3-c3ccn(C)n3)n2)c(OC)cc1N1CCC(N(C)C)CC1 | 0.0385 µM | > 1 µM | – | – | – | – | –
11 | C=CC(=O)Nc1cc(Nc2nccc(Nc3ccccc3-n3cccn3)n2)c(OC)cc1N1CCN(C)CC1 | 0.143 µM | > 1 µM | – | – | – | – | –
12 | C=CC(=O)Nc1cc(Nc2nccc(Nc3ccccc3-c3ccn(C)n3)n2)c(OC)cc1N1CCN(C)CC1 | > 1 µM | > 1 µM | – | – | – | – | –
13 | C=CC(=O)Nc1cc(Nc2nccc(Nc3ccccc3-n3nccn3)n2)c(OC)cc1N(C)CCN(C)C | 0.0331 µM | 0.281 µM | – | 8 | – | – | –
14 | C=CC(=O)Nc1cc(Nc2nccc(Nc3ccccc3-n3nccn3)n2)c(OC)cc1N1CCC(N(C)C)CC1 | 0.202 µM | > 1 µM | 2.76 µM | – | 0.07 µM | 39 | –
